The source made the active and inactive calls. The calls are words filed in the database; no cut-off is given here.
Columns and labels:
[1] = Tmax in Wistar Han rat at 5 mg/kg, po administered via gavage by LC-MS/MS analysis; type: ADME, organism-based; conditions: in vivo
[2] = AUC (0 to infinity) in beagle dog at 0.3 mg/kg, iv by LC-MS/MS analysis; type: ADME, organism-based, Canis lupus familiaris; parameters: dose 0.3 mg/kg, route intravenous, time infinity; conditions: in vivo
Procedure, shortened: (§1)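 Dogs received a single IV dose as a solution in 20% (w/v) sulfobutylether-β-cyclodextrin with hydrochloric acid, at 0.4 mL/kg. Blood was drawn by carotid artery cannula into K3EDTA at set times from 2 min to 24 h. Plasma was acetonitrile-precipitated with internal standard and run by positive-ESI LC-MS/MS against standards of 0.61–1250 ng/mL. AUC was extrapolated from time 0 to infinity.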

Liver = test: Drug metabolism in dog liver microsomes assessed as 3-(7-methyl-5-(1-methyl-5-(5-(trifluoromethyl)pyridin-2-yl)-1H-pyrazol-4-yl)imidazo[1,5-f][1,2,4]triazin-4-ylamino)propanoic acid formation at 1 to 50 uM after 1 hr by LC-MS/MS analysis; type: ADME, Canis lupus familiaris, microsome
Procedure, shortened: (§2)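 Rat, dog or human liver microsomes or hepatocytes (P450 0.35–0.5 µM final) incubated with compound at 1, 10 or 50 µM in 100 mM phosphate buffer with 1 mM NADP regenerating system, 37°C for 1 h; quenched with 4 volumes acetonitrile, centrifuged, supernatant evaporated, reconstituted in 5% aqueous acetonitrile and analysed by reversed-phase LC.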

[3] = AUC (0 to infinity) in Wistar Han rat at 1 mg/kg, iv by LC-MS/MS analysis; type: ADME, organism-based; parameters: dose 1 mg/kg, time infinity, route intravenous; conditions: in vivo
Procedure, shortened: as §1, with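 “Male Wistar-Han rats” for “Dogs”, “acid.” for “acid, at 0.4 mL/kg.”, “K2EDTA” for “K3EDTA”, “0.61–625” for “0.61–1250”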

[4] = Tmax in beagle dog at 5 mg/kg, po administered via gavage by LC-MS/MS analysis; type: ADME, organism-based, Canis lupus familiaris; conditions: in vivo
Cytochrome P450 2D6 = Cytochrome P450 2D6 (Homo sapiens, UniProt P10635); test: Time-dependant inhibition of recombinant human CYP2D6; type: ADME; conditions: recombinant enzyme
[5] = Drug metabolism in dog hepatocytes assessed as 1-(7-methyl-5-(1-methyl-5-(5-(trifluoromethyl)pyridin-2-yl)-1H-pyrazol-4-yl)imidazo[1,5-f][1,2,4]triazin-4-yl)azetidin-3-ol formation at 1 to 50 uM after 1 hr by LC-MS/MS analysis; type: ADME, cell-based, Canis lupus familiaris, Hepatocyte; procedure, shortened: as §2
Canis familiaris [6] = test: Toxicity in dog assessed as effect on vasculature up to 15 mg/kg/day, po for 14 days by microscopic method; type: organism-based, Canis lupus familiaris; conditions: in vivo, 336 h
Rattus norvegicus [7] = test: Reversal of ketamine-induced working memory deficit in Long Evans rat at 1 mg/kg, sc by radial arm maze assay; type: functional, organism-based
Procedure, shortened: (§3)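 Rats trained in a radial arm maze working-memory task, with deficit induced by ketamine. Compound dosed sc; errors compared with vehicle + ketamine. N = 20–23 per group, Hochberg test. Cbu at the tested doses estimated from satellite pharmacokinetic animals.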

Rattus norvegicus [8] = test: Cardiotoxicity in rat at 5 to 250 mg/kg/day, po up to 15 days by microscopic method; type: toxicity, organism-based; conditions: in vivo, 360 h
Procedure, shortened: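 Exploratory rat toxicity study, oral dosing at 5, 50 and 250 mg/kg/day for up to 15 days, with microscopic examination of heart and vasculature and measurement of plasma and brain exposure.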

Canis familiaris [9] = organism: Canis familiaris; test: Toxicity in dog assessed as effect on CNS up to 1 month by microscopic method; parameters: species or system Canis lupus familiaris; conditions: in vivo
Cytochrome P450 2B6 = biological target: T1, Cytochrome P450 2B6 (Homo sapiens, UniProt P20813); test: Time-dependant inhibition of recombinant human CYP2B6; type: ADME; conditions: recombinant enzyme
T1 sequence (P20813 whole entry): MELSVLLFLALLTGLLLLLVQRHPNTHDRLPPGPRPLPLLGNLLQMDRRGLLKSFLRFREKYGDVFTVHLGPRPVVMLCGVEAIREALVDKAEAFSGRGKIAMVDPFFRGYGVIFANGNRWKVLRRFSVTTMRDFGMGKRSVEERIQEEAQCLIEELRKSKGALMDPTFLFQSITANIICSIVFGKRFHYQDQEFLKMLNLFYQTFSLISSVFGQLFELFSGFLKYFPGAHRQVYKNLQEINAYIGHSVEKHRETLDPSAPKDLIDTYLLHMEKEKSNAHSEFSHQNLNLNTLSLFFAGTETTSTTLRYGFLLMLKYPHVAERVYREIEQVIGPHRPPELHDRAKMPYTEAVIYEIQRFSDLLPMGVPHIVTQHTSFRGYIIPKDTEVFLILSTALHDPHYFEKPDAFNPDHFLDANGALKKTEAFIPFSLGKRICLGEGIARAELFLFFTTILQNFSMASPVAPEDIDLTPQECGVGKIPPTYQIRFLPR

Rattus norvegicus [10] = test: Reversal of MK-801-induced disruption of low frequency cortical delta oscillation in Sprague-Dawley rat brain at 0.03 mg/kg, iv in early time point measured up to 55 mins by electrophysiology method; type: functional, organism-based
Mus musculus [11] = organism: Mus musculus; test: Increase in cGMP level in CD-1 mouse brain hippocampus assessed per nM of unbound brain concentration by immunoassay; type: functional
Procedure, shortened: (§4)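 CD-1 mice given compound; brains fixed by focused microwave irradiation, and cortex, striatum and hippocampus dissected and homogenized in 0.5 N HCl, then centrifuged. cGMP in the supernatant measured by enzyme immunoassay. Unbound brain concentration taken from satellite animals. Dose-response and time-course data combined, and a linear Cbu–cGMP model fitted. The Cbu E50 is the projected Cbu giving a 50% rise in cGMP. Statistics by one-way ANOVA with Fisher's PLSD, p<0.05.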

Cytochrome P450 1A2 = biological target: T2, Cytochrome P450 1A2 (Homo sapiens, UniProt P05177); test: Induction of CYP1A2 (unknown origin); type: ADME
T2 sequence (P05177 whole entry): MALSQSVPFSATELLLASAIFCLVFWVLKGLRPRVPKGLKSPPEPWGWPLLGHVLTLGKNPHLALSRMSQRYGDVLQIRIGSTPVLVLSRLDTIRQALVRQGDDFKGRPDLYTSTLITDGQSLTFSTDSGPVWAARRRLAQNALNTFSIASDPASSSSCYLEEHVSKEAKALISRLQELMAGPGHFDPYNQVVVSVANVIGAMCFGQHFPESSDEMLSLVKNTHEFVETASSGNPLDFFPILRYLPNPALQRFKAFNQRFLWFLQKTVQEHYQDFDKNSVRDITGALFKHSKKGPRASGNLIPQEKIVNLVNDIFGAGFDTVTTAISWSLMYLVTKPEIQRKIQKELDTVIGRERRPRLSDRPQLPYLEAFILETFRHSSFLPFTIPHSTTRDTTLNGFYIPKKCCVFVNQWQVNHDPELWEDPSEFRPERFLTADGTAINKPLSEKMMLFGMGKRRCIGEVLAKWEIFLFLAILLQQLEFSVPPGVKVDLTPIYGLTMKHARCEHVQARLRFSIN

Canis familiaris [12] = organism: Canis familiaris; test: Toxicity in dog assessed as effect on vasculature up to 1 month by microscopic method; parameters: species or system Canis lupus familiaris; conditions: in vivo
Rattus norvegicus [13] = test: Reversal of ketamine-induced working memory deficit in Long Evans rat assessed as unbound brain concentration required to show effect at 0.1 mg/kg, sc by radial arm maze assay; type: functional, organism-based; procedure, shortened: as §3
Mus musculus [14] = organism: Mus musculus; test: Increase in cGMP level in CD-1 mouse brain striatum by immunoassay; type: functional; procedure, shortened: as §4

Sequence of Cytochrome P450 2D6 (P10635 whole entry): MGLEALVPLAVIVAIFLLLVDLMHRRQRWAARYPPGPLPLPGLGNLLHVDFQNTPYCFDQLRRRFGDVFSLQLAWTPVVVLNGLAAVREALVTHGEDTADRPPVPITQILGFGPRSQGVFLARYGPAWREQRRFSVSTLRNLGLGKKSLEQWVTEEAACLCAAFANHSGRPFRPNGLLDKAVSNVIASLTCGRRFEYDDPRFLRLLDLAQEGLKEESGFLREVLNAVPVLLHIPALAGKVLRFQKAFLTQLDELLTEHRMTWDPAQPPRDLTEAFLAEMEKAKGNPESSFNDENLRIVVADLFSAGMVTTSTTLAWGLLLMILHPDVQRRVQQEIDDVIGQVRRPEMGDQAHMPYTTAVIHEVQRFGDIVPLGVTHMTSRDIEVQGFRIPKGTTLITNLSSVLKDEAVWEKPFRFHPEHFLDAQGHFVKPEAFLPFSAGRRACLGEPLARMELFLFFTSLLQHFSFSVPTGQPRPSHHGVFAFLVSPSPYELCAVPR

- Tmax [1]: 4.8 min
- AUC(0-inf) [2]: 431 ng·h/mL
- Drug metabolism (Liver): Metabolite_Detected
- AUC(0-inf) [3]: 141 ng·h/mL
- Tmax [4]: 15 min
- TDI (Cytochrome P450 2D6): Not Active
- Drug metabolism [5]: Metabolite_Detected
- TDI (Cytochrome P450 2B6): Not Active
- Activity (Cytochrome P450 1A2): Not Active
Compound: Cc1nc(-c2cnn(C)c2-c2ccc(C(F)(F)F)cn2)c2c(N3CCC3)ncnn12 [PF-05180999]
- Activity (Canis familiaris [6]): Non-Toxic
- Activity (Rattus norvegicus [7]): inactive
- Activity (Rattus norvegicus [8]): Non-Toxic
- Activity (Canis familiaris [9]): Toxic
- Activity (Rattus norvegicus [10]): Active
- Activity (Mus musculus [11]): 0.43%
- Activity (Canis familiaris [12]): Non-Toxic
- Drug uptake(free) (Rattus norvegicus [13]): 3.1 nM
- Activity (Mus musculus [14]): Dose-dependent effect

— ChEMBL document CHEMBL4024790 (J Med Chem, 2018)
